Assay [1] has as its target Epidermal growth factor receptor (Homo sapiens, UniProt P00533). Kind of assay: Inhibition of EGF-induced EGFR autophosphorylation at Y1068 residues in human H3255 cells by Western blot method. It counts as cell-based. In short, it runs like this:
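Cell lysates prepared in protein lysis buffer and cleared at 12,000 g for 10 min at 4 °C. 50 μg protein per lane was run on a gel, transferred to PVDF and immunoblotted, with GAPDH as the loading control.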
A general note: Immunoblotting shows a protein as a band on a membrane.

For the next assay, the system named is Mus musculus. In words: In vivo inhibition of ERK1/2 phosphorylation in tumor of BALB/C nude mouse xenografted with human PC9 cells at 15 to 30 mg/kg, ip qd administered for 19 days by immunoblot method. It counts as functional, organism-based.

The source made the active and inactive calls. No cut-off for these calls is given here.

Sequence of Epidermal growth factor receptor (P00533 whole entry): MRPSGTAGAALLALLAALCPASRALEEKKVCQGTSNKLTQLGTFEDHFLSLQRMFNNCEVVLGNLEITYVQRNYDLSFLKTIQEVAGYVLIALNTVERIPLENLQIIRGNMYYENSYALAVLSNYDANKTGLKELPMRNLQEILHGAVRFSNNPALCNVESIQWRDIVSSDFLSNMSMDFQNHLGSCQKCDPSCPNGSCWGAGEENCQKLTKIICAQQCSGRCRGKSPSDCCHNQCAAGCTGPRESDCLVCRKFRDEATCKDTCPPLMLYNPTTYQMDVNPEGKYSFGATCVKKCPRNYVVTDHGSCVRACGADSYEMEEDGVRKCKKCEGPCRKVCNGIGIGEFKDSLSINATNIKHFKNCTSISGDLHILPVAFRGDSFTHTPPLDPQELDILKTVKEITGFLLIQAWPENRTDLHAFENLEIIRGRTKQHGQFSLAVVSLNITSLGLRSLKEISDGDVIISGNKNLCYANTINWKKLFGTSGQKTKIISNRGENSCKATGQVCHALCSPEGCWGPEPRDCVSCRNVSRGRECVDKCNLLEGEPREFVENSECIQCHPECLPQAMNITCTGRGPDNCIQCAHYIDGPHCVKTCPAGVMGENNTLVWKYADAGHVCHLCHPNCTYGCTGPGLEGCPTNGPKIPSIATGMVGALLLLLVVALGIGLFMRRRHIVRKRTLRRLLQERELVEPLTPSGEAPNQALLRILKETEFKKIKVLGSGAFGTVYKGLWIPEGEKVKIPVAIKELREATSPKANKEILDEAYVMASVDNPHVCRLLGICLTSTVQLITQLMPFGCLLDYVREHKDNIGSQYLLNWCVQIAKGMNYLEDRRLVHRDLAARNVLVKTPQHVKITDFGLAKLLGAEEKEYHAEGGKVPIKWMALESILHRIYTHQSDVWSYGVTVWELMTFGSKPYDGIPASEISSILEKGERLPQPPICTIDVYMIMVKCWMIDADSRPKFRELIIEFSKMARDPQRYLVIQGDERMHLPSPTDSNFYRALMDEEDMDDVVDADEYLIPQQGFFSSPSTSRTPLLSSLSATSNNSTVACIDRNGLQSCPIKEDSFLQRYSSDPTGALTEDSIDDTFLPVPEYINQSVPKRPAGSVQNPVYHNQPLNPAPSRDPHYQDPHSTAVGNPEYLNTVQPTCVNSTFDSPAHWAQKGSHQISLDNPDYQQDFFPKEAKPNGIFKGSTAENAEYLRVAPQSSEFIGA

As to `COc1cccc(Nc2cc(Nc3cc(OC)ccc3OC)ncn2)c1`, the inhibition result in assay [1] is “Dose-dependent effect”. The inhibition entry with Mus musculus is “Active”.
